From ChEMBL document CHEMBL1158122, “Anti-inflammatory, anti-tumor-promoting, and cytotoxic activities of constituents of marigold (Calendula officinalis) flowers” (J Nat Prod, 2006)

Assays:
[1] = system: NCI-H460; test: Cytotoxicity against human NCI-H460 cells after 48 hrs by SRB assay; format: functional; conditions: NCI-H460, 48 h
[2] = system: NCI-H322M; test: Cytotoxicity against human NCI-H322M cells after 48 hrs by SRB assay; format: functional
[3] = system: A549; test: Cytotoxicity against human A549 cells after 48 hrs by SRB assay; format: functional; conditions: A549, 48 h
[4] = system: T47D; test: Cytotoxicity against human T47D cells after 48 hrs by SRB assay; format: functional
Outline: (§1)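 Tested in the NCI panel of 60 human tumour cell lines covering lung, colon, melanoma, renal, ovarian, breast and leukaemia. At least five concentrations were run in 10-fold dilutions starting from 10^-4 M. Exposure was continuous for 48 h. Growth or viability was estimated by sulforhodamine B protein staining, and GI50 values were reported.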

[5] = system: RPMI-8226; test: Cytotoxicity against human RPMI8226 cells after 48 hrs by SRB assay; format: functional; conditions: RPMI-8226, 48 h
[6] = Cytotoxicity against human HCT 116 cells after 48 hrs by SRB assay; format: functional; conditions: HCT-116, 48 h
[7] = system: K562; test: Cytotoxicity against human K-562 cells after 48 hrs by SRB assay; format: functional; conditions: K562, 48 h
[8] = system: Raji; test: Inhibition of TPA-induced EBV-early antigen activation in human Raji cells at 1000 molar ratio relative to TPA; format: cell-based; set-up: scale not given: the % may be the effect or the level left; conditions: human gammaherpesvirus 4
[9] = system: U-251; test: Cytotoxicity against human U251 cells after 48 hrs by SRB assay; format: functional; conditions: U-251, 48 h; outline: as §1
[10] = Cytotoxicity against human Hs 578T cells after 48 hrs by SRB assay; format: functional
[11] = system: HCT-15; test: Cytotoxicity against human HCT-15 cells after 48 hrs by SRB assay; format: functional; conditions: HCT-15, 48 h
[12] = Inhibition of TPA-induced EBV-early antigen activation in human Raji cells relative to TPA; format: cell-based, human gammaherpesvirus 4
[13] = system: BT-549; test: Cytotoxicity against human BT-549 cells after 48 hrs by SRB assay; format: functional; conditions: BT-549, 48 h
[14] = system: Raji; test: Inhibition of TPA-induced EBV-early antigen activation in human Raji cells at 100 molar ratio relative to TPA; format: cell-based; set-up: scale not given: the % may be the effect or the level left; conditions: human gammaherpesvirus 4
[15] = Cytotoxicity against human Raji cells assessed as cell viability at 1000 molar ratio; format: cell-based; conditions: read-out: Activity
Outline: (§2)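 Raji cells were treated with 32 pmol TPA to induce EBV early antigen activation. The test agent was added at 10, 100, 500 or 1000 mol ratio relative to TPA, and Raji cell viability was measured alongside EA activation.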

[16] = system: LOX IMVI; test: Cytotoxicity against human LOX IMVI cells after 48 hrs by SRB assay; format: functional
[17] = system: MDA-MB-435; test: Cytotoxicity against human MDA-MB-435 cells after 48 hrs by SRB assay; format: functional; conditions: MDA-MB-435, 48 h
[18] = system: NCI-H23; test: Cytotoxicity against human NCI-H23 cells after 48 hrs by SRB assay; format: functional; conditions: NCI-H23, 48 h
[19] = system: HT-29; test: Cytotoxicity against human HT-29 cells after 48 hrs by SRB assay; format: functional; conditions: HT-29, 48 h
[20] = system: Mus musculus; test: Antiinflammatory activity against TPA-induced ear edema in mouse; format: functional
Outline: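 Specific-pathogen-free female ICR mice were housed five per cage at 24 ± 2 °C. Inflammation was induced on the ear with TPA at 1 µg/ear, and the test agent was applied per ear. Ear edema inhibition was expressed as ID50 in mg per ear.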

[21] = system: EKVX; test: Cytotoxicity against human EKVX cells after 48 hrs by SRB assay; format: functional
[22] = Cytotoxicity against human Raji cells assessed as cell viability at 500 molar ratio; format: cell-based; conditions: read-out: Activity; outline: as §2
[23] = system: MOLT-4; test: Cytotoxicity against human MOLT-4 cells after 48 hrs by SRB assay; format: functional; conditions: MOLT-4, 48 h
[24] = system: CAKI-1; test: Cytotoxicity against human Caki-1 cells after 48 hrs by SRB assay; format: functional; conditions: CAKI-1, 48 h
[25] = system: HL-60; test: Cytotoxicity against human HL-60 cells after 48 hrs by SRB assay; format: functional; conditions: HL-60, 48 h
[26] = Cytotoxicity against human SK MEL28 cells after 48 hrs by SRB assay; format: functional; conditions: SK-MEL-28, 48 h
[27] = system: COLO 205; test: Cytotoxicity against human COLO205 cells after 48 hrs by SRB assay; format: functional; conditions: COLO 205, 48 h
[28] = system: HOP-92; test: Cytotoxicity against human HOP-92 cells after 48 hrs by SRB assay; format: functional; conditions: HOP-92, 48 h
[29] = Cytotoxicity against human Raji cells assessed as cell viability at 100 molar ratio; format: cell-based; conditions: read-out: Activity; outline: as §2
[30] = system: SNB-19; test: Cytotoxicity against human SNB-19 cells after 48 hrs by SRB assay; format: functional; conditions: SNB-19, 48 h

## CCCCOC(=O)[C@H]1O[C@@H](O[C@H]2CC[C@]3(C)[C@H]4CC=C5[C@@H]6CC(C)(C)CC[C@]6(C(=O)O[C@@H]6O[C@H](CO)[C@@H](O)[C@H](O)[C@H]6O)CC[C@@]5(C)[C@]4(C)CC[C@H]3C2(C)C)[C@H](O)[C@@H](O)[C@@H]1O
[1]
  GI50: 2510 nM
[2]
  GI50: 4080 nM
[3]
  GI50: 1830 nM
[4]
  GI50: 1750 nM
[5]
  GI50: 780 nM
[6]
  GI50: 1120 nM
[7]
  GI50: 1580 nM
[8]
  Activity: 10.1%
[9]
  GI50: 1060 nM
[10]
  GI50: 1620 nM
[11]
  GI50: 6730 nM
[12]
  IC50: 479 molar ratio
[13]
  GI50: 1700 nM
[14]
  Activity: 70%
[15]
  viability at 1000 molar ratio: 70%
[16]
  GI50: 810 nM
[17]
  GI50: 2520 nM
[18]
  GI50: 1480 nM
[19]
  GI50: 2070 nM
[20]
  ID50: 0.07 mg
[21]
  GI50: 3390 nM
[22]
  viability at 500 molar ratio: > 80%
[23]
  GI50: 1000 nM
[24]
  GI50: 17200 nM
[25]
  GI50: 1210 nM
[26]
  GI50: 2600 nM
[27]
  GI50: 1360 nM
[28]
  GI50: 1040 nM
[29]
  viability at 100 molar ratio: > 80%
[30]
  GI50: 1440 nM
